The target in data set [1] is NAD(P)H dehydrogenase [quinone] 1 (Mus musculus) (UniProt Q64669). In words: Induction of NQO1 activity in mouse Hepa-1c1c7 cells assessed as induction ratio at 0.01 uM after 48 hrs by MTT assay relative to control. The class given is cell-based. In short, it runs like this:
(§1)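 Hepa1c1c7 cells, 10,000 per well, 24 h, were then treated 48 h (DMSO ≤0.5%). Digitonin/EDTA lysates were assayed for menadione-dependent MTT-formazan formation using a G6P/G6PDH NADPH-generating mix with FAD at pH 7.4. The reaction ran 5 min, was stopped with dicoumarol, and read at A590. Degree of induction = (A test − blank)/(A control − blank). Ratios were read off the induction–concentration plot at the EROD test concentration.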

Data set [2] shares this target. In words: Induction of NQO1 activity in mouse Hepa-1c1c7 cells assessed as drug level required to double basal enzyme activity after 48 hrs by MTT assay. Format: cell-based. In short, it runs like this: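 Hepa1c1c7 cells were grown in α-MEM with charcoal-treated FCS, 10,000 per well, 24 h. Compound was given 48 h (DMSO ≤0.5%) over a 10–100-fold range below cytotoxic levels, up to 25 µM. Cells were lysed with digitonin/EDTA. NQO1 was assayed by menadione-driven MTT reduction (G6P/G6PDH/NADP, FAD, Tris pH 7.4), quenched with dicoumarol, A590. CD is the concentration doubling basal activity, taken from the induction–concentration plot; mean ± SD, n = 3.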

Data set [3] deals with T1, CYP1A1 (Mus musculus, UniProt P00184).
T1 sequence (P00184 whole entry): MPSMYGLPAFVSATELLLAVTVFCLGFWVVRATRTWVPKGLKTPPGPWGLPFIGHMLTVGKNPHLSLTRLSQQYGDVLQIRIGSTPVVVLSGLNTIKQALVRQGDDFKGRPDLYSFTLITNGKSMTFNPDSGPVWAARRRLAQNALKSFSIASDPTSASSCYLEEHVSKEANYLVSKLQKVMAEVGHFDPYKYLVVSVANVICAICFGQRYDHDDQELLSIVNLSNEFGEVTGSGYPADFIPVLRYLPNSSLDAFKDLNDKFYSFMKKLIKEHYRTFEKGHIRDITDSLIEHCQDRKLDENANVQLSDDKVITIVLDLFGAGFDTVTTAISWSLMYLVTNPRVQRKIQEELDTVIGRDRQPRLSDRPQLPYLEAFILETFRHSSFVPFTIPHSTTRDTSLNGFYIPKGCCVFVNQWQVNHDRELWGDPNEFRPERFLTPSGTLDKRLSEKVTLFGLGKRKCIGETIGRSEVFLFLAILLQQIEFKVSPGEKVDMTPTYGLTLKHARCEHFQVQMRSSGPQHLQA
In words: Induction of CYP1A1 activity in mouse Hepa-1c1c7 cells assessed as induction ratio at 0.01 uM after 48 hrs by EROD assay relative to control. The class given is ADME, cell-based.

The nature of data set [4]: Ratio of induction of NQO1 activity to induction of CYP1A1 activity in mouse Hepa-1c1c7 cells at 0.01 uM after 48 hrs.
Data set [5] concerns HCT-116. In words: Cell cycle arrest in human HCT116 cells released from G1 block assessed as accumulation at G2/M phase at 30 uM after 24 hrs by flow cytometry. The class given is functional. For orientation: In flow cytometry, cells or beads pass a laser one at a time.
The subject of data set [6] is HCT-116. In words: Cell cycle arrest in human HCT116 cells released from G1 block assessed as accumulation at G1 phase at 30 uM after 24 hrs by flow cytometry. Format: functional.
Data set [7] deals with HCT-116. In words: Cell cycle arrest in human HCT116 cells released from G1 block assessed as accumulation at S phase at 30 uM after 24 hrs by flow cytometry. Format: functional.
Data set [8] deals with HCT-116. In words: Cell cycle arrest in human HCT116 cells released from G2 block assessed as accumulation at sub G1 phase at 30 uM after 24 hrs by flow cytometry. Format: functional.
The subject of data set [9] is MCF7. In words: Selectivity ratio of IC50 for human CCL186 cells to IC50 for human MCF7 cells. In short, it runs like this:
(§2)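 MTT assay. MCF7 and CCL186 cells were grown in EMEM/10% FBS, HCT116 in McCoy's 5A/10% FBS. Seeding was 10,000 (MCF7), 4000 (HCT116) and 5000 (CCL186) cells per well, 24 h. Compound exposure was 72 h, DMSO ≤1% final. MTT 0.5 mg/ml for 3 h, formazan dissolved in DMSO, A590. IC50 came from sigmoidal survival curves, with 3 separate occasions per concentration. Ratio = IC50 CCL186 / IC50 of the cancer line.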

Data set [10] has as its system HCT-116. In words: Cell cycle arrest in human HCT116 cells released from G2 block assessed as accumulation at G1 phase at 30 uM after 24 hrs by flow cytometry. The class given is functional.
In data set [11] the test system is HCT-116. In words: Cell cycle arrest in human HCT116 cells released from G1 block assessed as accumulation at sub G1 phase at 30 uM after 24 hrs by flow cytometry. The class given is functional.
Data set [12] is described as follows: Selectivity ratio of IC50 for human CCL186 cells to IC50 for human HCT116 cells. The settings on record: CCL186 cells and HCT116 cells, read-out: Ratio IC50. Format: ADME, cell-based, HCT-116. In short, it runs like this: as §2
Data set [13] relates to HCT-116. In words: Cell cycle arrest in human HCT116 cells released from G2 block assessed as accumulation at G2/M phase at 30 uM after 24 hrs by flow cytometry. Format: functional.
Data set [14] concerns HCT-116. In words: Antiproliferative activity against human HCT116 cells after 72 hrs by MTT assay. The class given is functional, cell-based. The following applies: HCT-116, 72 h. The procedure, abridged: (§3)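 Cells seeded at 10,000 (MCF7), 4000 (HCT116) or 5000 (CCL186) per well and grown 24 h; MCF7 and CCL186 in EMEM with pyruvate, glutamine, 10% FBS; HCT116 in McCoy's 5A with 10% FBS. Compounds from DMSO stocks (≤1% DMSO final), 72 h exposure; MTT 0.5 mg/ml for 3 h, formazan in DMSO read at 590 nm. IC50 from sigmoidal survival curve, three separate occasions.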

The nature of data set [15]: Cytotoxicity against mouse Hepa-1c1c7 cells after 48 hrs by MTT assay. Format: cell-based. The settings on record: hepa-1c1c7, 48 h. In short, it runs like this: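 Murine hepatoma cells in α-MEM with 10% heat- and charcoal-treated fetal calf serum, passages 6–17; MTT read-out as for the cancer lines but with 48 h compound exposure. Highest concentration tested 25 µM. IC50 from survival-versus-concentration curve; mean and SD, n = 3.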

The nature of data set [16]: Antiproliferative activity against human CCL186 cells after 72 hrs by MTT assay. Format: cell-based. The following applies: CCL186, 72 h. In short, it runs like this: as §3
In general terms: Tetrazolium dyes change colour on reduction, which living cells bring about.

Data set [17] deals with MCF7. In words: Antiproliferative activity against human MCF7 cells after 72 hrs by MTT assay. Format: functional, cell-based. The settings on record: MCF7, 72 h. In short, it runs like this: as §3
Data set [18] has as its system HCT-116. In words: Cell cycle arrest in human HCT116 cells released from G2 block assessed as accumulation at S phase at 30 uM after 24 hrs by flow cytometry. Format: functional.
Data set [19] has as its system HCT-116. In words: Cell cycle arrest in human HCT116 cells released from G2 block assessed as accumulation at G1 phase at 10 uM after 24 hrs by flow cytometry. Format: functional.
The subject of data set [20] is HCT-116. In words: Cell cycle arrest in human HCT116 cells released from G2 block assessed as accumulation at G2/M phase at 10 uM after 24 hrs by flow cytometry. The class given is functional.
The target of data set [21] is T1, CYP1A1. In words: Induction of CYP1A1 activity in mouse Hepa-1c1c7 cells assessed as induction ratio at 0.05 uM after 48 hrs by EROD assay relative to control. The class given is ADME, cell-based. The procedure, abridged: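 About 10,000 Hepa1c1c7 cells/well cultured 24 h, then compound (0.5% DMSO final) for 48 h, at roughly 4 × the concentration doubling NQO1 activity. After PBS wash, cells given 5 µM 7-ethoxyresorufin plus 2 mM salicylamide, 37 °C, 40 min; resorufin fluorescence ex 530/em 590 nm, corrected for compound fluorescence. Ratio = (treated − blank)/(DMSO control − blank); mean ± SD, n = 3.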

In data set [22] the target is NAD(P)H dehydrogenase [quinone] 1 (Mus musculus) (UniProt Q64669). In words: Induction of NQO1 activity in mouse Hepa-1c1c7 cells assessed as induction ratio at 0.05 uM after 48 hrs by MTT assay relative to control. Format: cell-based. In short, it runs like this:
as §1

Data set [23] deals with HCT-116. In words: Cell cycle arrest in human HCT116 cells released from G1 block assessed as accumulation at S phase at 10 uM after 24 hrs by flow cytometry. Format: functional.
Data set [24] relates to HCT-116. In words: Cell cycle arrest in human HCT116 cells released from G1 block assessed as accumulation at G1 phase at 10 uM after 24 hrs by flow cytometry. The class given is functional.
Data set [25] has as its system HCT-116. In words: Cell cycle arrest in human HCT116 cells released from G1 block assessed as accumulation at sub G1 phase at 10 uM after 24 hrs by flow cytometry. Format: functional.
In data set [26] the test system is HCT-116. In words: Cell cycle arrest in human HCT116 cells released from G2 block assessed as accumulation at sub G1 phase at 10 uM after 24 hrs by flow cytometry. Format: functional.
Data set [27] deals with HCT-116. In words: Cell cycle arrest in human HCT116 cells released from G1 block assessed as accumulation at G2/M phase at 10 uM after 24 hrs by flow cytometry. Format: functional.
The test system of data set [28] is HCT-116. In words: Cell cycle arrest in human HCT116 cells released from G2 block assessed as accumulation at S phase at 10 uM after 24 hrs by flow cytometry. The class given is functional.

The values that follow come from ChEMBL document CHEMBL1153905, “Functionalized 3-benzylidene-indolin-2-ones: inducers of NAD(P)H-quinone oxidoreductase 1 (NQO1) with antiproliferative activity” (Bioorg Med Chem, 2009).

Sequence of NAD(P)H dehydrogenase [quinone] 1 (Mus musculus) (Q64669 whole entry): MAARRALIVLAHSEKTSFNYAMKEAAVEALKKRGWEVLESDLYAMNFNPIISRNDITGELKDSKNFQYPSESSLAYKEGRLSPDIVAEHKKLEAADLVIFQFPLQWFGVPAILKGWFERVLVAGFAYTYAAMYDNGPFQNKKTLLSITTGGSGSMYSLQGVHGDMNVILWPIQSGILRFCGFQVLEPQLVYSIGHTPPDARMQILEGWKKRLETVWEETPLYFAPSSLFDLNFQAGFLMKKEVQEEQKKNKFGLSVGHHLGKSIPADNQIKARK

What is called fold induction is the ratio of treated to control signal. In the case of `O=c1cc(-c2ccccc2)oc2ccc3ccccc3c12` [BETA-NAPHTHOFLAVONE], the Ratio was determined as 1.83 in data set [1] and 1.62 in data set [4]. For the same compound, the CD in [2] was determined as 0.028 µM. For the same compound, the fold induction at 48 h, 0.01 µM at CYP1A1 [3] stood at 1.13.
The term IC50 denotes the concentration that gives 50% inhibition. Consider `O=C1Nc2ccccc2/C1=C\c1cccc2ccccc12`, for which the Activity with HCT-116 [5] was 38.42%; in the data set on HCT-116 [6], 32.69%; with HCT-116 [7] it was 26.91%; in the data set on HCT-116 [8] it was 5.68%; in the data set with HCT-116 [10], 51.32%; in the data set with HCT-116 [11], 2.96%. The Activity is on record as 28.26% in the data set on HCT-116 [13] and 14.61% in the data set with HCT-116 [18]. In addition, the “Ratio IC50” value with MCF7 [9] is on record as 6.4. Also, the selectivity ratio in [12] was 1.3. The 50% inhibitory concentration (IC50) with HCT-116 [14] was found to be 3.9 µM; in [15], 18.6 µM; in [16], 25 µM; in the data set on MCF7 [17], 19.6 µM.
`COc1ccc(OC)c(/C=C2/C(=O)Nc3ccccc32)c1`: the Activity in the data set on HCT-116 [19] came to 39.33%; in the data set with HCT-116 [20], 34.26%; with HCT-116 [23] it was 26.68%; in the data set with HCT-116 [24], 24.24%; in the data set on HCT-116 [25] it was 2.64%; in the data set on HCT-116 [26], 9.83%. Also, the Activity with HCT-116 [27] was 46.51%; with HCT-116 [28] it was 16.68%. For the same compound, the fold induction at 48 h, 0.05 µM on CYP1A1 [21] stood at 3.08. In data set [22], the Ratio worked out at 3.32. Also, the “Ratio IC50” value in the data set on MCF7 [9] was determined as 3.5. Also, the selectivity ratio in data set [12] was 2.4. In addition, the IC50 is 5.1 µM in the data set with HCT-116 [14], greater than 25 µM in data set [15], 18.1 µM in data set [16] and 7.7 µM in the data set on MCF7 [17].
